In the EternaBench riboswitch data:

System: MS2 coat protein
Assay: apparent Kd, MS2 coat protein; higher = weaker binding; RNA-MaP array; FMN 200 µM where present
In short: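 The apparent Kd is reported as the median of filtered per-cluster binding-curve fits. To get these curves, designs transcribed by stalled E. coli RNA polymerase on Illumina sequencing-chip clusters were titrated with SNAP-549-labelled MS2 coat protein from 0.7 or 1.5 nM, doubling to 3 µM. Titrations were run without and then with constant ligand in 100 mM Tris-HCl pH 7.5, 80 mM KCl, 4 mM MgCl2, BSA, DTT, yeast tRNA and Tween-20, and green signal was normalised to red-channel RNA signal and control-cluster median Fmax.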

[1] = designed as: ON switch for flavin mononucleotide, no ligand
[2] = ligand present: flavin mononucleotide, designed as: ON switch for flavin mononucleotide
[3] = designed as: OFF switch for flavin mononucleotide, no ligand
[4] = ligand present: flavin mononucleotide, designed as: OFF switch for flavin mononucleotide

Sequence	apparent Kd [1] [nM]	apparent Kd [2] [nM]	apparent Kd [3] [nM]	apparent Kd [4] [nM]
UGGAAAUGCGAGAAGGACAUGAGGAUCACCCAUGUAGGAUAUCGACCUAGGUGCAGAUCGUUAUAGGAUCUCUUCGCUUGUAGG	16.5	7.08	–	–
GGCCUGUUAGGAUAUUAGUAGUAGUCAGAAUAGACUAUUACUGAGAAGGAACAUGAGGAUCACCCAUGUUGGCC	–	–	16.5	19.3
GGAGAACAUGAGGAUCACCCAUGUGAGCGGUAGCUAGGAUAUGCGGGAAGGAAGAGAGAAGCAGAAGGAGUCGGUA	36.1	22.9	–	–
UCGUUAUAUGAAGGAUAUACUUAACAUGAGGAUCACCCAUGUGGUGUUGUGAGUGAGUGAGUUUAGUAGAAGGUCAAUUCUUUU	–	–	212	214
GGUACCAACACAGGAUAUCCUAUCCUUUGGGUAGGAGAAGGGUGAAACAUGAGGAUCACCCAUGUGGUGCCAGGGCGUGAGCCC	1230	206	–	–
CAGUACUGAGGAUAUACAUGAGGAUCACCCAUGUGUUCCAGCUAGGAAACUAGCAAAAGUAGAAGGCAGUUCUG	–	–	20.2	182
UCGUCCAUGUCAGGAUAUGGCGGUAAAGAAAGGCUAGAAGGGACAUGAGGAUCACCCAUGUGCUCUUACGUGCACGGGCUGCGC	–	–	6.47	8.18
UGGUACUAGGGAGGAUAUGGGAAGAUACAUGAGGAUCACCCAUGUUUAAGAAUGCCGAGAGGCAACUAGAAGGCCCUAGUACGU	434	19.6	–	–
GUAGCUAUUAUUAUACAUGAGGAUCACCCAUGUUACAUGUGUAAGGAUAUUGAAGUUUUUAUAAUCAAGAAGGUACUAUGCUAC	16.8	9.2	–	–
UAUAUAUAGUAAGGAUAUGUAUUUAGUUUAUAAACAGAAGGUACUGACAUGAGGAUCACCCAUGUUUUAGUGUGGGCAUGUAGA	–	–	87.7	127
GAUCGUUUAGAGGAUAUCGUGCUAAACAUUACAUGAGAAGGCUAGACAUGAGGAUCACCCAUGUAUGCUCGUGA	–	–	15.5	17.1
GAAGGCUGGUAGAAGGAUCCUCACAUGAGGAUCACCCAUGUAACAGCGGAUAGGAUAUACCGUCUUUCACGUUGGUCUCCCUAA	370	25.3	–	–
GGGUACAUCGGAGGAUAUCAUGUAAAUACAUGAGGAUCACCCAUGUCGAUGGAGACAUCGGAGAUUGAGAAGGCCGAUGUACCG	452	25.9	–	–
CCUUAACAUGAGGAUCACCCAUGUGAGGAUAUGAUGCAGCAGUGGUCUACGCUGUGCAUCAGAAGGUACAUGGU	–	–	35.9	145
GGUAUCCGGCAGGAUAUUGUGAGAAUCUGUAAGCGAGAAGGGCCAACAUGAGGAUCACCCAUGUACCAUUGAGA	–	–	52.3	45.1
GCAGACGUAGUGAGGAUAUGCUCUACCUCGGUAGAGCAGAAGGCACAUGAGGAUCACCCAUGUGGUUCUUCUGC	–	–	28.2	339
AUCGUGCAGCUUUGCUGUACGAGUACAUGAGGAUCACCCAUGUAGGAUAUGGUACGCUUUGCGUGCUAGAAGGAUAUGCGAUUG	–	–	43.8	46.1
UUAAAUCAUGUAGGAUAUGCAUGGCGAAGCUACGCAGAAGGACAUGAGGAUCACCCAUGUUAUAGCUACCAAGUAAGGUGGCAA	–	–	77.9	236
GUAUCUCCUGACAUGAGGAUCACCCAUGUUUAAUUAUUAAAUCAGGAUAUCCUCUCGAAACGAGAGGAGAAGGGAUAAGAUACU	5.66	5.72	–	–

Sequence	apparent Kd [1] [nM]	apparent Kd [2] [nM]	apparent Kd [3] [nM]	apparent Kd [4] [nM]
UCAGGUGGAGGAUAUACAGCUCGAUCCUGUAAUAAAACGGCACAUGAGGAUCACCCAUGUAGAAGGCCACAAUA	–	–	25.7	126
GCAGAACAUGAGGAUCACCCAUGUCUCUAAUAUCGAGGAUAUGGGCACGGUAUAUCCGAACCAGAAGGCGAACUGC	272	60	–	–
AACCGACAUGAGGAUCACCCAUGUCAGGAUAUGGACUGACACCGAAAGGGUGGCGGAACCAGAAGGGACUGGGC	–	–	36.3	96.5
AAAAUCUAUACAGGAUAUCCAUACGCUGCAUACGGAGAAGGGUAACAAUCAUGAGGACAUGAGGAUCACCCAUGUUGUGACCAU	232	76.1	–	–
UUAUAUAAUGUGAGGAUAUGCUGGUCGAGAGAUCAGCAGAAGGCACAUGAGGAUCACCCAUGUAGUAAAUUUUA	–	–	22.5	25.9
UGGGAACGAGGAUAUCGAUGGUGGAACAUGAGGAUCACCCAUGUAUGAGAUAGUGUAGGGCGAGAAGGCGUUAAGU	–	–	94.8	66.5
AGAGAGUGACAGAAGGGCAAGCUCGAAAGCGGAGAACGCGAACGAGCUUGCAGGAUAUGUUGAACAUGAGGAUCACCCAUGUCA	7.79	6.41	–	–
UGUUGUAUUACAGGAUAUCUAGUAUUUUUAUCUAGAGAAGGGUAUUCACAUGAGGAUCACCCAUGUAUAUACGAGGAAGUUGUG	33.1	33.2	–	–
CGUAGGAUGCAGAAGGCAUGAACAUGAGGAUCACCCAUGUUAAAAGACAUGAGGAUAUGCAUCCUACGAAAAGUGCGAAAGCAC	5.15	4.54	–	–
AAAAUCAAAUCAGGAUAUUCAUACACUACAUACGGAGAAGGGAUACAAUCAUGAGGACAUGAGGAUCACCCAUGUUGUGACCAU	102	54.8	–	–
GCCUUAUCCGUCAGGAUAUACAGCCGUUAGUUGUUGUAGAAGGGACAUGAGGAUCACCCAUGUACGUACCAUUG	–	–	18.7	30.7
AACAGGACAGGAUAUACAUGAGGAUCACCCAUGUGAGAAUUAAGCAGCGUACCACACAGUAGAAGGGUCAUGGA	–	–	46.7	40
GUCGAGUGAGGAUAUGGUGAGUAGUGCCUGAGCGCUGCUCACCAGAAGGCACAUGAGGAUCACCCAUGUAUAGC	–	–	–	29
AAAACACAUGAGGAUCACCCAUGUGAGGAUAUGUUCAUUGUGAGCAAACUUAUGAUGAACAGAAGGCACAUAAA	–	–	45.5	50.7
UAGUGAUUGCAAGGAUAUGCUUAUGUUUAAUUUUUUUUAAUAUCUAACAUGAGGAUCACCCAUGUGCAGAAGGUGCUUGAUUUG	66.1	58.7	–	–
CGCAUUCCGUAGAAGGGUGACAUGAGGAUCACCCAUGUGCGAGCCGAGGGAGUCAGCGGCUCGCCACAGGAUAUACGGAGCACG	87.3	84.8	–	–
AAUAAACUCACAGGAUAUAGCAUAGGUCGCGUGAACUUACAGGCGACUAUGCUAGAAGGGUGACCACAUGAGGAUCACCCAUGU	734	145	–	–
CGCUAGGAUGGGUCUAAUGGACCUCAGGAUAUGCUUGUACAUGAGGAUCACCCAUGUAACAUUGUGCAGAAGGGAGGAUCCACG	8.82	4.57	–	–
GUAUCUUACCAAGGAUAUUUAAGAUUUGUGUAGACAUGAGGAUCACCCAUGUGGCCUUAGUCACGGGAGAAGGUGGUUUGAUAC	940	492	–	–

Sequence	apparent Kd [1] [nM]	apparent Kd [2] [nM]	apparent Kd [3] [nM]	apparent Kd [4] [nM]
ACGGUUGGGACAGGAUAUGUAACCGGGAUUCUAGUUUCGUCCGUGACAUGAGGAUCACCCAUGUUACAGAAGGGUUCUAAAUCG	–	–	189	234
AUAUCCCGAGGAUAUACAUGAGGAUCACCCAUGUCGGGCCUCUGGCCUAAGGCCGAAAGUAGAAGGUGGGUUUC	–	–	177	250
UAUAUUAUUAUAGGAUAUGGAUAUGAUGCAUAUCCAGAAGGGUGAUUAUAAUAUUUUCUGUACAUGAGGAUCACCCAUGUUUAU	141	41.6	–	–
AAGAGGUGAGGAUAUCGAAGAAGAAGAAGAAGAAGAAGAAACGAGAAGGCACAUGAGGAUCACCCAUGUAAGAA	–	–	22.5	19.9
CGGAUGUGAGGAUAUACAUGAGGAUCACCCAUGUGUGCCAGCUAGAUGACUGGCACUUGUAGAAGGCACGUCUG	–	–	11.3	21.7
UUCGUGCAGCUUUGCUGUACGCGUACAUGAGGAUCACCCAUGUAGGAUAUGGUACGCUUUGUGUGCUAGAAGGAUAUGGAGAGG	–	–	18.8	18.6
UUUUAACAUGAGGAUCACCCAUGUGAGGAUAUCGAAAUUUAUAUUAAUAUUUAUUUUUCGAGAAGGCACAUUUU	–	–	164	159
UGAGGACAUGAGGAUCACCCAUGUAAGGAUAUGCGGAGAGUUUGGAGAGGUUGAGGAGGCAGAAGGUACAGGAU	–	–	89.5	58.5
CAAUAAGACACAGGAUAUCCAGACAGGGAAGAUGGAGAAGGGUGAUCAGAAAAGACAUGAGGAUCACCCAUGUCUCGUGCGAUG	631	282	–	–
CCCAAACUUGGGCUUGGUGGUGCAUAGGAUAUCCUUGAACAUGAGGAUCACCCAUGUGCAACUGUGGAGAAGGGUGCAGGGCCU	362	88.4	–	–
CGAAAUGAUAGAGGAUAUGUUUAACAUGAGGAUCACCCAUGUGACAUGGGAUUAAUAUAUAACUUACAGAAGGCUAUUCAAUCG	–	–	38.7	52.1
AUAUUGUGAGGAUAUGAACUUAGUAUCGAAAGAUACUAUGUUCAGAAGGCACAUGAGGAUCACCCAUGUUUCUC	–	–	81.7	569
AUACUAAAUGAAGGAUAUCUAAGCAUACACCUGAGAGAAGGUCAUUUUGACAUGAGGAUCACCCAUGUUGUGGUUAAUGGGUUA	–	–	237	225
CCCGUGUGAGGAUAUCGUUCGCUUGGCGUUUGUCGGGUGGGCGAGAAGGUACAUGAGGAUCACCCAUGUGCGGG	–	–	172	422
ACAUGAGGAUCACCCAUGUUGAUAGUAGAAGGGACAGAGAAGAAGAAACAUGAGGAUCACCCAUGUCAGGAUAUGCGAAUUGGA	36.4	33.6	–	–
GUAGCAUACCGAGGAUAUUCAGGGCGUGGAUAUACAUGAGGAUCACCCAUGUGGCGGAAGCCUAGGGAGAAGGCGGGCUGCUAC	21.6	16.3	–	–
AGAUUUGUACAUGAGGAUCACCCAUGUUAAUAGGUGUUUGUCAGAAGGCAUUAAUAGAGAUUUAAUGAGGAUAUGAAGUUACAA	70.3	46.3	–	–
AGGCCGCUACGCCGGCUUCACGCACAGGAUAUGCAGUUACAUGAGGAUCACCCAUGUGGCCAUGUGCAGAAGGGUGGUUCGUUA	109	24.5	–	–
